Hits are enriched below; roughly 3% of the tested compounds scored in any of these assays.
CHRM4 agonist: human M4 muscarinic receptor agonists, primary screen, CHO-K1 cells, Fluo-8 calcium fluorescence | CHO-K1 hM4/Gqi5; vehicle 0%, full acetylcholine response 100% | AID 624127, 2012 | activation, % at 3 µM | hit rate 0.14% among 360,000;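 active = activation above the run mean over all test wells plus 3 SD, cut at about 32% in these data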;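 note: peak over basal fluorescence ratio per well then scaled between controls; 0% = DMSO wells and 100% = acetylcholine at EC100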
Target sequence (P08173 whole entry, looked up): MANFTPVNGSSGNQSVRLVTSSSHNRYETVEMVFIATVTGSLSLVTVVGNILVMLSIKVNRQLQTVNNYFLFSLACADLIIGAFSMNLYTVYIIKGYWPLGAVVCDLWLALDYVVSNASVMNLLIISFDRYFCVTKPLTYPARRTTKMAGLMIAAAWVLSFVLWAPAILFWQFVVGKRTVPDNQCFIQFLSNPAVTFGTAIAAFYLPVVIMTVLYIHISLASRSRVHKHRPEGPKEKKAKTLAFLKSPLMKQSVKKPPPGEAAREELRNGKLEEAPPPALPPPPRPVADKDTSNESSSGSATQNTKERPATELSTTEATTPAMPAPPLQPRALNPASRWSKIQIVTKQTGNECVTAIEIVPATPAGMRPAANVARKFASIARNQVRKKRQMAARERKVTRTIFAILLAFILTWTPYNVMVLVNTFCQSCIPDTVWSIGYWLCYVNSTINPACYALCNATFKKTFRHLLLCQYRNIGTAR
M4 antag: human M4 muscarinic receptor antagonists, primary screen, CHO cells, Fluo-8 calcium fluorescence; hit rate 0.73% among 360,000; AID 624125, 2012; inhibition, % at 3 µM; CHO-hM4 cells, ACh EC80;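 active = inhibition above its plate's cutoff, the mean inhibition of sample wells plus 3 SD, cut at about 27% in these data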;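 note: 0% = acetylcholine EC80 with DMSO and 100% = DMSO without agonist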
TAAR1 ag: human TAAR1 agonists, primary screen, Fluo-8 calcium fluorescence, CHO RD-HGA16 cells; Trace amine-associated receptor 1 (Homo sapiens), Q96RJ0; vehicle wells 0%, saturating PEA agonist 100%; activation, % at 3 µM; hit rate 0.99% among 360,000;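 active = activation above the mean activation of all test compounds in the run plus 3 SD, cut at about 38% in these data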
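System: CHO-derived RD-HGA16 cells with stable Gα16 and human TAAR1 / Times: 17-24 h plating, Fluo-8 75 min 37 °C, 30 min RT / Technique: calcium-sensitive Fluo-8 signal, excitation 470-495, emission 515-575 nm / Measure: % activation relative to PEA EC100 response / Benchmarks: DMSO and PEA EC100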
TAAR1 antag: human TAAR1 antagonists, primary screen, Fluo-8 calcium fluorescence, CHO RD-HGA16 cells; hit rate 1.5% among 360,000; antagonist; Trace amine-associated receptor 1 (Homo sapiens), Q96RJ0; inhibition, % at 3 µM;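 active = inhibition above a per-plate cutoff, the mean inhibition of test compounds on that plate plus 3 SD, cut at about 49% in these data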;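 note: 0% = DMSO plus EC80 beta-PEA response and 100% = DMSO alone without agonist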
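Test system: CHO RD-HGA16 cells bearing hTAAR1 | Reagent: β-PEA, EC80 | Compound dosing: 3 µM, single point | Schedule: Dye loading 75 min at 37 °C, then 30 min room temperature | Signal: Calcium fluorescence with Fluo-8 | Evaluation: Percent inhibition of PEA-evoked calcium signal, max/basal emission ratio | Control set: DMSO-only wells and EC80 β-PEA-stimulated wells | Repeats: Singlicate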
CHRM4 PAM: human M4 muscarinic receptor positive allosteric modulators, primary screen, CHO-K1 cells, Fluo-8 calcium fluorescence; activation, % at 3 µM; hit rate 0.4% among 360,000; CHO-K1 hM4/Gqi5, ACh EC20; 0% = ACh EC20, 100% = maximal ACh;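 active = activation above its plate's cutoff, the mean activation of sample wells plus 3 SD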
* marks the source's active call; other numbers are inactive results; / = no result shown.

SMILES	CHRM4 agonist	M4 antag	TAAR1 ag	TAAR1 antag	CHRM4 PAM
O=C(Nc1ccc(Cl)cc1)Nc1ccc(Cl)c(Cl)c1	/	/	18	66*	/
NC(=O)c1c(N)[nH]c(C(=O)c2ccccc2)c1-c1ccc(Cl)cc1Cl	/	/	1	-11	/
O=C(c1cccc(Br)c1)N1CCN(c2cnn(-c3ccccc3)c(=O)c2Cl)CC1	9	-14	5	8	35*
CCOC(=O)c1c(NC(=O)COC(=O)Cn2cnc3c2c(=O)n(C)c(=O)n3C)sc(C)c1CC	3	-5	-1	-6	24*
CCCCCn1c(C)c(CC(=O)Nc2ccc(Oc3cccnc3)c(C)c2)c2ccccc21	/	/	-2	9	/
Cn1c(=O)c2cc(NC(=O)NCCc3cccs3)ccc2n1Cc1ccccc1	5	3	6	21	-4
NC(Cc1cnc[nH]1)c1csc(Nc2ccc(C(F)(F)F)cn2)n1 (configuration not stated)	1	-4	3	-23	-1
CN(C)CCCN1c2ccc(O)cc2Sc2ccc(Cl)cc21	13	44*	8	-5	-13
CN(CC(=O)Nc1cccc(F)c1)C(=O)c1ccccc1OCC(=O)Nc1cccc(C(F)(F)F)c1	6	-6	19	82*	0
O=C(Cc1ccc(Br)cc1)OCC(=O)c1ccc2c(c1)OCCO2	4	-14	1	-8	30*
O=C(c1ccc(COc2ccccc2)o1)N1CCN(S(=O)(=O)c2ccccc2Cl)CC1	14	11	8	51*	-9
COC(=O)CCCn1cc(CN2CC(N3CCN(Cc4cccc(C)c4)CC3)CS2(=O)=O)nn1 (configuration not stated)	-1	7	-1	-10	-6
CNc1sc(C(=O)c2ccccc2F)c(N)c1-c1nc2ccccc2s1	3	34*	10	26	22
Cc1ccccc1Nc1nc(N)nc(CSc2nc3ccccc3c(=O)n2CCCO)n1	20	-6	9	40	3
Cc1cn([C@H]2C[C@H](O)[C@@H](/C=C/C(=O)NCCC(c3ccccc3)c3ccccc3)O2)c(=O)[nH]c1=O	-2	7	1	-3	-3
COc1ccc(/C=C/C(=O)NC(=S)NNC(=O)c2cnccn2)cc1	0	2	0	-5	0
C=CCNC(=O)C1CC2Cn3c(nc4cc(C)c(C)cc43)C2N1C (configuration not stated)	1	6	-2	7	0
C[C@H](CO)N1C[C@H](C)[C@@H](CN(C)Cc2ccccn2)Oc2ncc(-c3ccccc3)cc2C1=O	1	1	0	-4	-3
C[C@]12Cc3ccccc3C1CC1=N[C@@H](C3CCCCC3)O[C@@]13C[C@@H]2C(=O)N3C1CCN(Cc2ccccc2)CC1 (some centres not stated)	/	/	-2	-42	/
Cc1cc(C)nc(SSc2nc(C)cc(C)n2)n1	9	2	46*	26	-1
OC(Cn1ccnc1)c1ccc(Cl)cc1Cl (configuration not stated)	1	-6	9	0	11
O=C(CC[C@H]1O[C@@H](n2ccc(=O)[nH]c2=O)[C@H](O)[C@@H]1O)NCc1cccc2ccccc12	1	-8	0	-22	21*
C/C(=N\NC(=S)NC(C)C)c1ccc(Cl)s1	-2	27*	5	-20	-34
COC(=O)[C@]12CCCCC=C1N(Cc1ccc3c(c1)OCO3)C(=O)[C@H](CC(=O)NCCCN1CCCC1=O)C2	15	-9	5	23	-13
CC(=O)c1ccc(NC(=O)CSc2nnc(NC(=O)c3ccco3)s2)cc1	1	1	/	/	21*
SMILES	CHRM4 agonist	M4 antag	TAAR1 ag	TAAR1 antag	CHRM4 PAM
COC(=O)c1ccc(NC(=O)CN2CCN(c3ccccn3)CC2)cc1	4	-3	2	-38	8
CC(=O)c1cccc(NC(=O)c2ccc(Br)o2)c1	2	29*	7	9	16
COC(=O)c1cc(Nc2cc(C)c3ccc(O)cc3n2)cc(C(=O)OC)c1	4	1	2	23	-14
O=C(CSc1nc2ccccc2c(=O)n1Cc1ccco1)c1ccc(F)cc1	2	6	10	50*	-4
Cc1onc(-c2ccccc2)c1C(=O)OCC(=O)c1ccc(F)cc1	-1	2	0	-14	-4
CC(=O)N(C)c1ccc(NC(=O)Nc2ccc(Cl)cc2)cc1	27	26	44*	102*	-14
Cn1cnc([N+](=O)[O-])c1S(=O)(=O)Oc1ccc(Cl)cc1	3	28*	8	16	-9
OC1(C#CCCN2CCCCC2)c2ccccc2-c2ccccc21	1	56*	3	8	-25
COc1ccccc1Nc1nc2ccccc2n2cnnc12	3	14	10	26	-11
CCCNC(=O)Nc1ccc2c(c1)OC[C@H](C)N(C(=O)C1CCCCC1)C[C@@H](C)[C@H](OC)CN(C)C2=O	1	-4	4	-6	5
CC(=O)c1cccc(NC(=O)c2cc(-c3cccs3)on2)c1	1	-25	1	17	16*
COc1ccc(N2CCN(C(=O)c3ccc(CS(=O)(=O)c4ccc(OC)cc4)o3)CC2)cc1	6	1	1	4	-6
O=C(/C=C/Nc1ccccc1)c1ccc(Oc2ncccn2)cc1	2	8	43*	-29	2
Cc1sc2ncn(CC(=O)N3CCC(C(N)=O)CC3)c(=O)c2c1S(=O)(=O)N1CC(C)CC(C)C1 (configuration not stated)	3	-18	3	-6	15*
O=C(COC(=O)[C@H](Cc1ccccc1)N1C(=O)c2ccccc2C1=O)Nc1ccc2c(c1)OCO2	9	13	15	56*	-6
COc1cc(NC(=O)c2cc([N+](=O)[O-])ccc2NC(=O)CN2CCN(c3ccccn3)CC2)cc(OC)c1	10	13	3	61*	-11
CC(C)CCNC(=O)c1cc(S(=O)(=O)N2CCC3(CC2)OCCO3)ccc1F	2	0	4	-16	2
CCc1nc2c(OCCOC)cccn2c1N(C)C(=O)Nc1ccccc1OC	1	1	0	8	-3
CCOC(=O)C1=C(C)OC(N)=C(C#N)C1c1cc(F)ccc1F (configuration not stated)	1	30*	3	16	-2
COc1cccc(-c2oc3c(c2C(=O)OCCN(C)C)C(O)CCC3)c1 (configuration not stated)	1	0	1	-19	0
Cc1ccccc1OCc1nc2ccccc2c(=O)n1/N=C/c1cccc([N+](=O)[O-])c1	2	1	1	15	-5
Cc1nn(CCC(=O)NCCc2ccccc2Cl)c(=O)c2nn(-c3ccccc3)c(C)c12	4	-2	-1	-10	-2
O=C(NCc1nc2ccccc2[nH]1)C1=C[C@@H](c2csc3ccccc23)C[C@@H](OCc2ccc(CO)cc2)O1	6	4	19	48	-9
Clc1ccc(Sc2oc(/C=N/n3cnnc3)cc2Br)cc1	-2	-7	3	8	-4

Screens deposited in PubChem BioAssay by The Scripps Research Institute Molecular Screening Center.
